# Screening results: PubChem, Broad Institute
# CAL PDZ FP-1: blocks peptide binding to the human CAL PDZ domain; 300,000 compounds, 0.92% hits; purified CAL PDZ, TMR-peptide fluorescence polarization, 1 h; inhibition, % at 24.9 µM; Q9HD26; AID 602252;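 active = mean inhibition of at least 30% with at least half of replicates also reaching 30%; inconclusive = no clear call, values can overlap the other calls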;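 also: 0% = DMSO neutral control and 100% = excess unlabeled competitor peptide PRC23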
# CAL PDZ FP-2: human CAL PDZ-peptide interaction inhibition; Q9HD26; purified CAL PDZ, TMR-peptide fluorescence polarization, 1 h; inhibition, % at 20 µM; 330,000 compounds, 0.02% hits; AID 504414;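 active = highest replicate inhibition of at least 40%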;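 also: plate controls were DMSO neutral control wells for no effect and unlabeled competitor peptide control wells for full effect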
#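 Material: tagged CAL PDZ protein CerCALP, purified; buffer or medium: sodium phosphate/NaCl buffer pH 7.4 with TCEP, IgG, Thesit; also added: fluorescent TMR peptide probe; schedule: 1 h incubation at room temperature before polarization reading; technique: fluorescence polarization from S- and P-plane intensities, G-factor corrected; control set: unlabelled peptide and DMSO controls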
# Dyrk1A ADPGlo: inhibitors of rat Dyrk1A kinase. Q63470. ADP-Glo luminescence, NFATc1 peptide. inhibition, % at 12.5 µM. 310,000 compounds, 0.43% hits. AID 504441; in the data active = inhibition above about 50%;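 also: plate controls were vehicle with enzyme for no effect and no enzyme for full effect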
# Rtt109 HAT inh: C. albicans Rtt109 histone acetyltransferase inhibition. Q5AAJ8. purified Rtt109/Vps75, ThioGlo CoA-SH fluorescence, 4 h. inhibition, % at 34.9 µM. 330,000 compounds, 0.16% hits. AID 540336;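 active = inhibition of at least 50% in every replicate; inconclusive = best replicate reaches 50% inhibition but some replicates fall short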
# Target sequence (Q5AAJ8 whole entry, looked up): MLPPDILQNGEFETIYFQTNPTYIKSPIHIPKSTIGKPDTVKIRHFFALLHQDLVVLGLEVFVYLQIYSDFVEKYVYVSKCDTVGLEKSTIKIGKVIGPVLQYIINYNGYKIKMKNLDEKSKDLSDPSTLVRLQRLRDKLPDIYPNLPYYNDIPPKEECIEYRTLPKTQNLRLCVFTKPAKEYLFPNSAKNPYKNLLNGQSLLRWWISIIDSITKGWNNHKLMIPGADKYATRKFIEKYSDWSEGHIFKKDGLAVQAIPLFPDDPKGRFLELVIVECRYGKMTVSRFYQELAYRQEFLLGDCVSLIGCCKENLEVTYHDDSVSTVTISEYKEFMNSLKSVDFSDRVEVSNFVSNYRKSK
# ALR H2O2 inh: inhibitors of human sulfhydryl oxidase ALR | P55789 | purified ALR, DTT oxidation, H2O2 HRP-luminol luminescence | inhibition, % (no concentration beside the values) | 290,000 compounds, 3.8% hits | AID 485317;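 active = mean replicate inhibition above about 79%, with every replicate also reaching it, limit read from the data; inconclusive = only one of the two criteria met; inactive = mean below limit and not every replicate reaching it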
# Numbers without * were called inactive; u = inconclusive; x = no result shown; + = active, no number. Rows were chosen to be rich in hits. Some 4.3% of all compounds tested hit in one or more screens of this group.
SMILES,CAL PDZ FP-1,CAL PDZ FP-2,Dyrk1A ADPGlo,Rtt109 HAT inh,ALR H2O2 inh
Cc1ccc(C)c(NC(=O)C(c2ccccc2)N2CCOCC2)c1 (stereo not drawn),-2.7,-2.4,-2.7,-1.7,-2.6
Cc1ccc2nc(SCC(=O)N/N=C/c3ccc(C(=O)O)cc3)cc(C)c2c1,0.0,1.2,x,-0.3,97.8*
C#Cc1ccc([C@H]2C=C(C(=O)N3CCN(Cc4ccc5c(c4)OCO5)CC3)O[C@@H](OCC)[C@@H]2CCCO)cc1,-3.9,-0.2,-2.7,10.4,-2.7
CCc1cccc(NC(=O)CSC2=NS(=O)(=O)c3ccccc32)c1,-2.3,-0.5,0.6,39.0,98.7*
O=c1[nH]c2ccccc2n2c(=S)[nH]nc12,-7.2,-1.1,27.6,-2.5,43.1
Cc1nnc(SCC(=O)NCC(=O)Nc2ccc(F)c(F)c2F)n1Cc1ccccc1,-0.2,-1.6,-3.8,-1.2,8.8
Cc1ccc(CNC(=O)c2ccc(N3CCC4(CC3)CC(c3ccccc3)=NO4)c(NC(=O)c3c(Cl)cccc3Cl)c2)cc1,50.5*,0.9,x,3.3,-2.9
Cc1cs/c(=N\N=C\c2ccccc2)n1Cc1ccco1,-3.0,-0.1,-4.0,-4.3,83.7*
Cc1cc(=O)[nH]c(N/N=C/c2ccccc2C(F)(F)F)n1,x,-0.5,-5.4,-13.4,-2.7
COc1ccc2ccccc2c1/C=N/N1C(=O)CSC1=S,-3.7,-1.2,x,0.0,x
C/C(=N\Nc1ccc(Cl)c(C(=O)O)c1)c1cc2ccccc2o1,-4.8,-1.7,x,10.4,98.5*
CCN(CCNC(=O)C1CCN(Cc2nc(-c3cccc(Cl)c3)oc2C)CC1)c1ccccc1,-2.0,-0.7,2.9,9.7,98.5*
O=C(COc1ccccc1Cl)Nc1cc(NC(=O)COc2ccccc2Cl)cc(C(=O)O)c1,-2.4,-2.9,-8.1,8.7,-1.2
O=C(CCS(=O)(=O)c1ccccc1)N1CCN(c2ccccc2)CC1,-3.0,-1.1,3.4,10.8,98.7*
Oc1ccccc1-c1cc(-c2ccc(F)cc2)n[nH]1,33.8*,-0.6,-6.8,1.3,1.4
C/C(=N/Nc1ccccc1[N+](=O)[O-])c1ccc([N+](=O)[O-])cc1,1.2,-0.8,1.4,14.1,-2.8
CN(Cc1cccc(F)c1)C(=O)C1CC(=O)N(c2ccc3c(c2)OCCO3)C1 (stereo not drawn),40.2*,-0.4,-3.1,1.9,1.5
CSc1ccc(CCNC(=O)c2cccc3c2C(=O)N(C2CCCCC2)C3)cc1,1.5,-1.6,-2.3,-4.7,-64.5
c1cnn(Cc2cnc(N3CCOCC3)s2)c1,61.1*,-1.1,2.2,-8.7,x
Cc1cc(NC(=O)CSCC(=O)N(c2cccc(Cl)c2)C(C(=O)NC2CCCCC2)c2ccc(O)c(O)c2)no1 (stereo not drawn),-1.2,-0.6,-2.0,5.3,99.0*
CC1CCc2c(sc(/N=C/c3ccco3)c2C(N)=O)C1 (stereo not drawn),2.2,2.1,2.8,15.8,-1.7
CN(CC(=O)Nc1ccc(Cl)cc1)S(=O)(=O)c1ccc2c(c1)n(C)c(=O)c(=O)n2C,+,-1.4,-0.1,5.3,-0.4
CCc1ccc2nc(N)sc2c1,0.0,-2.0,-5.3,3.0,4.3
COc1cccc(NC(=O)CSc2nc(=O)n(Cc3ccncc3)c3c2CCCC3)c1,2.5,-2.6,1.3,6.1,1.0
CCc1nc(SCC(=O)Nc2nnc(CC)s2)c2c(=O)n(C)c(=O)n(C)c2n1,-5.8,-0.9,-1.0,-12.2,-0.4
SMILES,CAL PDZ FP-1,CAL PDZ FP-2,Dyrk1A ADPGlo,Rtt109 HAT inh,ALR H2O2 inh
O=C(NNc1c2ccccc2nc2ccccc12)c1ccc(O)cc1O,-4.1,4.7,2.4,6.6,98.3*
Cc1ccc(NNC(=O)c2cc(C(C)(C)C)nn2Cc2ccccc2)cc1,-7.7,-0.4,2.1,1.2,-4.1
O=C(O)c1ccccc1C(=O)NNc1ccc(Cl)cc1,-1.6,-1.3,1.8,-2.1,98.8*
CC(Sc1n[nH]c(-c2ccccc2)n1)C(=O)c1c(N)n(C)c(=O)n(C)c1=O (stereo not drawn),-2.0,-2.9,5.6,22.9,-3.4
COc1ccc(NC(=O)CC(CC(=O)O)c2cc(OC)c(OC)c(OC)c2)cc1 (stereo not drawn),59.4*,0.1,0.2,5.1,-26.1
CCN(CC)CCCCN1c2ccccc2Sc2ccccc21,-3.4,0.5,-5.9,-10.3,99.0*
O=C(CCNS(=O)(=O)c1ccccc1)N1CCN(c2ccccc2)CC1,x,-1.1,9.6,2.6,95.6*
COc1cccc(-c2nc(CS(=O)(=O)CC(=O)NCCCc3ccccc3)c(C)o2)c1,-0.4,-0.9,0.8,-5.7,-3.6
Nc1ccc2nc[nH]c2c1,-1.1,-1.4,10.2,20.7,99.0*
O=C(O)CCN(Cc1ccccc1)S(=O)(=O)c1ccc(Cl)cc1F,-0.7,0.2,6.1,-1.4,-7.5
